According to ChEMBL document CHEMBL1139747, “Pyridine-2-propanoic acids: Discovery of dual PPARalpha/gamma agonists as antidiabetic agents” (Bioorg Med Chem Lett, 2006):

Experiments:
[1] = target: T1, Peroxisome proliferator-activated receptor alpha (Homo sapiens, UniProt Q07869); assay: Agonist activity at human PPAR alpha in HepG2 cells by PPAR-GAL4 transactivation assay; type: functional, cell-based
T1 sequence (Q07869 whole entry): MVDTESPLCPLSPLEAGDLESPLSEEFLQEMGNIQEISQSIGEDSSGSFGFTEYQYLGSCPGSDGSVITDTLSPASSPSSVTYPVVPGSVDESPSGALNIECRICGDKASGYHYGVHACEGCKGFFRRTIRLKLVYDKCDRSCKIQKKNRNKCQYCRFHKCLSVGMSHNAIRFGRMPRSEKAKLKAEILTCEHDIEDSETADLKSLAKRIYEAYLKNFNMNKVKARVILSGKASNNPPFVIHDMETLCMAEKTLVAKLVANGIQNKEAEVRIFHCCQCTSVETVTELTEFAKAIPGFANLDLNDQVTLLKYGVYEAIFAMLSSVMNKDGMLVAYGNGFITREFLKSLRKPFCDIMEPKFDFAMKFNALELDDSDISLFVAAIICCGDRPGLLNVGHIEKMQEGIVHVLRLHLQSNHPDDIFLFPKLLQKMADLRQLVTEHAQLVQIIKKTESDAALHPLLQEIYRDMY

[2] = target: T1, Peroxisome proliferator-activated receptor alpha; assay: Displacement of radiolabeled GW-2331 from human PPAR alpha by SPA assay
[3] = target: T2, Peroxisome proliferator-activated receptor gamma (Homo sapiens, UniProt P37231); assay: Agonist activity at human PPAR gamma in HepG2 cells by PPAR-GAL4 transactivation assay; type: functional, cell-based
T2 sequence (P37231 whole entry): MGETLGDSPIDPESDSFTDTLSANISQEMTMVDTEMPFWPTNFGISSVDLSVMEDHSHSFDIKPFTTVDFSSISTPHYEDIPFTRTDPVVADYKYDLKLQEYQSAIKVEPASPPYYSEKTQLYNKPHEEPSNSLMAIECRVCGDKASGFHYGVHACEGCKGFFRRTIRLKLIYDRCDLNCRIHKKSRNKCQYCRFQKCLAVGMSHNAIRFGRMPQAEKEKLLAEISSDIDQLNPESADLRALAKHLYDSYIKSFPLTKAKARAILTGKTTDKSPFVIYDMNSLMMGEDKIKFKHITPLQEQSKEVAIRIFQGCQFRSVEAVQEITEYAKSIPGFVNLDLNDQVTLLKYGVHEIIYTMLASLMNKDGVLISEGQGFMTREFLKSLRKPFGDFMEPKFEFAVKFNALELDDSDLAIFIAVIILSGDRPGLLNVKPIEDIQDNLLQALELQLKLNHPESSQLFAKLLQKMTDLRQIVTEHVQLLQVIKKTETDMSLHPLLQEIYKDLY

[4] = target: T3, Peroxisome proliferator-activated receptor alpha (Homo sapiens) (UniProt Q07869); assay: Agonist activity at human PPAR alpha in HepG2 cells by PPAR-GAL4 transactivation assay relative to GW-2331; type: functional, cell-based
T3 sequence (whole entry): T1 sequence (Q07869 whole entry)
In short: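 Human PPARα–GAL4 chimera in HepG2 cells, transactivation read-out. Compounds titrated. EC50 taken as the concentration giving half of the compound's own maximal response. Percent maximal activation expressed relative to GW2331 as the standard full agonist. Where no plateau was reached, only maximal activity was reported.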

[5] = target: T2, Peroxisome proliferator-activated receptor gamma; assay: Displacement of radiolabeled darglitazone from human PPAR gamma by SPA assay
Mus musculus [6] = assay: Increase in body weight in db/db mouse at 30 mg/kg, po after 8 day; type: functional
Mus musculus [7] = assay: Reduction of hematocrit in db/db mouse at 30 mg/kg, po after 8 day; type: functional; set-up: scale not given: the % may be the effect or the level left
Mus musculus [8] = assay: Reduction of plasma glucose in db/db mouse at 3 mg/kg, po after 8 day; type: functional; set-up: scale not given: the % may be the effect or the level left
Mus musculus [9] = assay: Reduction of plasma triglycerides in db/db mouse at 3 mg/kg, po after 8 day; type: functional; set-up: scale not given: the % may be the effect or the level left
[10] = target: T3, Peroxisome proliferator-activated receptor alpha (Homo sapiens); conditions: 100 uM
Mus musculus [11] = assay: Reduction of plasma glucose in db/db mouse at 30 mg/kg, po after 8 day; type: functional; set-up: scale not given: the % may be the effect or the level left
Mus musculus [12] = assay: Reduction of hematocrit in db/db mouse at 3 mg/kg, po after 8 day; type: functional; set-up: scale not given: the % may be the effect or the level left
Mus musculus [13] = assay: Reduction of plasma triglycerides in db/db mouse at 30 mg/kg, po after 8 day; type: functional; set-up: scale not given: the % may be the effect or the level left
Mus musculus [14] = assay: Increase in body weight in db/db mouse at 3 mg/kg, po after 8 day; type: functional
[15] = Oral bioavailability in Sprague-Dawley rat; type: ADME, organism-based; conditions: in vivo
In short: (§1)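 Male Sprague–Dawley rats were given the compound both orally and intravenously. Clearance comes from the iv leg. Half-life and AUC come from the oral leg, with AUC reported dose-normalized. Oral bioavailability compares the oral and iv exposures.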

[16] = Half life in orally dosed Sprague-Dawley rat; type: ADME, organism-based; conditions: in vivo, po; in short: as §1
[17] = AUC in orally dosed Sprague-Dawley rat; type: ADME, organism-based; conditions: plasma, po; in short: as §1
[18] = Clearance in iv dosed Sprague-Dawley rat; type: ADME, organism-based; conditions: in vivo; in short: as §1

SMILES | EC50 [1] [nM] | Ki [2] [nM] | EC50 [3] [nM] | Activity [4] [%] | other results
Cc1oc(-c2ccccc2)nc1CCOc1ccc(CC2(C(=O)O)CCCO2)nc1 (stereo unspecified) | – | – | – | 90 | –
CN(CCOc1ccc(CC2SC(=O)NC2=O)cc1)c1ccccn1 (stereo unspecified) [ROSIGLITAZONE] | – | – | – | – | Activity (Mus musculus [6]): 17.4%; Activity (Mus musculus [7]): 5.2%; Activity (Mus musculus [8]): 51%; Activity (Mus musculus [9]): 83%; inhibition [10]: 45%; Activity (Mus musculus [11]): 74%; Activity (Mus musculus [12]): 1.2%; Activity (Mus musculus [13]): 106%; Activity (Mus musculus [14]): 9.5%
Cc1oc(-c2ccccc2)nc1CCOc1ccc(C[C@@]2(C(=O)O)CCCO2)nc1 | – | – | – | 6 | –
Cc1oc(-c2ccccc2)nc1CCOc1ccc(CC2(C(=O)O)CCCCO2)nc1 (stereo unspecified) | > 10000 | – | > 10000 | 5 | –
COC(Cc1ccc(OCCc2nc(-c3ccccc3)oc2C)cn1)C(=O)O (stereo unspecified) | 3140 | 3700 | 280 | 95 | Ki [5]: 348 nM
Cc1oc(-c2ccccc2)nc1CCOc1ncc(CC2(C(=O)O)CCCO2)cn1 (stereo unspecified) | > 10000 | – | 2500 | 58 | –
Cc1oc(-c2ccccc2)nc1CCOc1ccc(C[C@]2(C(=O)O)CCCO2)nc1 | – | – | – | 97 | Activity (Mus musculus [6]): 20.5%; Activity (Mus musculus [7]): 4.4%; bioavailability [15]: 58%; Activity (Mus musculus [8]): 74%; half-life [16]: 1.6 h; AUC [17]: 1200 ng·h/mL; Activity (Mus musculus [9]): 105%; Activity (Mus musculus [11]): 94%; Activity (Mus musculus [12]): 4.3%; clearance [18]: 16.7 mL/min/kg; Activity (Mus musculus [13]): 119%; Activity (Mus musculus [14]): 15.5%

The next lines start with results.

EC50 [1] [nM] | Ki [2] [nM] | EC50 [3] [nM] | Activity [4] [%] | SMILES | other results
1890 | 3490 | 156 | 77 | Cc1oc(-c2ccccc2)nc1CCOc1cnc(CC2(C(=O)O)CCCO2)cn1 (stereo unspecified) | Ki [5]: 160 nM
1570 | – | 5 | 98 | COc1cccc(-c2nc(CCOc3ccc(CC4(C(=O)O)CCCO4)nc3)c(C)o2)c1 (stereo unspecified) | –
867 | – | 12 | 93 | Cc1cccc(-c2nc(CCOc3ccc(CC4(C(=O)O)CCCO4)nc3)c(C)o2)c1 (stereo unspecified) | –
437 | 840 | 105 | 95 | COc1ccc(-c2nc(CCOc3ccc(CC4(C(=O)O)CCCO4)nc3)c(C)o2)cc1 (stereo unspecified) | –
886 | 840 | – | 76 | CCOC(Cc1ccc(OCCCc2nc(-c3ccccc3)oc2C)cn1)C(=O)O (stereo unspecified) | –
48 | – | 130 | 122 | Cc1oc(-c2ccc(Cl)cc2)nc1CCOc1ccc(CC2(C(=O)O)CCCO2)nc1 (stereo unspecified) | –
882 | 4800 | 335 | 114 | COC(C)(Cc1ccc(OCCc2nc(-c3ccccc3)oc2C)cn1)C(=O)O (stereo unspecified) | Ki [5]: 1600 nM
1230 | 2000 | 129 | 100 | CCOC(Cc1ccc(OCCc2nc(-c3ccccc3)oc2C)cn1)C(=O)O (stereo unspecified) | Ki [5]: 73 nM
